Source: article PMC11500341 (Scientific Reports, 2024)
pKd: −log10 of the molar value. No end group written: not given here.

Assays:
VEGF = test: Western blot, VEGF expression; format: cell-based, human; settings: MCF-7 and MDA-MB-231; after treatments
In short: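 MCF-7 and MDA-MB-231 lysates were taken 48 h and 72 h after the treatment groups. Protein was quantified by BCA and 30 µg run on 10% SDS-PAGE, then transferred to PVDF. Membranes were blocked 2 h in 5% milk in TBS-T. Mouse anti-human VEGF (1:300, in 5% BSA TBS-T) was applied overnight at 4 °C, then 2 h at room temperature. Detection used HRP goat anti-mouse (1:4000) and ECL, with band densitometry.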

MDA-MB-231 cells [1] = test: Cell migration; format: cell-based; settings: after 48 h and 72 h
In short: (§1)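 Cells were seeded at 0.2 × 10^6 per 35 mm dish in DMEM with 10% FBS and left to adhere overnight at 37 °C in 5% CO2. Monolayers were scratched with a sterile pipette tip and imaged at time zero. They were then treated: control, 0.05% DMSO vehicle, three test compound levels, doxorubicin, and doxorubicin plus the top level. The scratched area was re-imaged at 24, 48 and 72 h.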

MCF-7 cells [2] = test: Cell migration; format: cell-based; settings: after 48 h and 72 h
In short: as §1

Rac1 [3] = test: Western blot, Rac1 expression; format: cell-based, human; settings: for % change of protein expression: vs CT; for Rac1 expression (in words): 48 and 72 h
In short: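 MCF-7 cells (DMEM, 10% FBS) were treated per group for 48 and 72 h. Lysate protein was measured by BCA, and 30 µg was run on 10% SDS-PAGE and transferred to PVDF. Blots were blocked in 5% milk/TBS-T for 2 h. Rabbit anti-Rac1 (1:250) and GAPDH (1:500) antibodies were applied overnight at 4 °C, then 2 h at room temperature. HRP secondary (1:4000) and ECL detection followed, with band densitometry.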

[4] = system: Caspase 3/7 in MCF-7 cells; test: Caspase glow 3/7 assay, MCF-7; format: cell-based; settings: p ≤ 0.0001
[5] = system: Caspase 3/7 in MDA-MB-231 cells; test: Caspase glow 3/7 assay, MDA-MB-231; format: cell-based; settings: p ≤ 0.0001
In short: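 MDA-MB-231 cells were seeded at 5 × 10^3 per well and adhered overnight. They were exposed to the test compound (P1 75, P2 150, P3 300), Dox 0.2 or Dox + P3 for 24, 48 or 72 h. Caspase-Glo 3/7 reagent (substrate/luciferase) was added, followed by 30–60 min at 25 °C. Luminescence was then read.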

Rac1 and Tiam1 complex = settings: cited from earlier work
breast-cancer cells = settings: cited from earlier work
LIMK1 = LIMK1 concentration in serum and tumor tissue of mice by SPR; format: in vivo, Swiss Albino mice; settings: 300 μm FGDWS, Mean ± SD
Rac1 [6] = test: Rac1 concentration in serum and tumor tissue of mice by SPR; format: in vivo, Swiss Albino mice; settings: tumor tissue lysate; 300 μm FGDWS; Mean ± SD; p-value 0.0001
Phospho-p38α (Y-182) = test: Phospho-p38α concentration in serum and tumor tissue of mice by SPR; format: in vivo, Swiss Albino mice; settings: 300 μm FGDWS, Mean ± SD, p-value 0.0001
P38α = test: p38α concentration in serum and tumor tissue of mice by SPR; format: in vivo, Swiss Albino mice; settings: 300 μm FGDWS, Mean ± SD
Phospho-LIMK1 (T-508) = test: Phospho-LIMK1 concentration in serum and tumor tissue of mice by SPR; format: in vivo, Swiss Albino mice; settings: 300 μm FGDWS, Mean ± SD
HEK-293 cells = test: MTT cell viability assay, HEK-293; format: cell-based; settings: 25-500 μm FGDWS, 24, 48 and 72 h
In short: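 HEK-293 cells (DMEM, 10% FBS, passage 28–33) were seeded at 4 × 10^3 per well and adhered overnight. Test compound was added at 25, 50, 100, 150, 300 and 500 for 24, 48 and 72 h at 37 °C, 5% CO2. MTT (5 mg/ml) was incubated for 4 h, medium removed and DMSO added. Absorbance at 570 nm gave percent viability.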

Rac1 [7] = target: Rac1 (Homo sapiens, UniProt P63000); test: SPR binding of peptide to immobilized Rac1
Phospho-Cofilin1 (S-3) = test: Phospho-Cofilin1 concentration in serum and tumor tissue of mice by SPR; format: in vivo, Swiss Albino mice; settings: 300 μm FGDWS, Mean ± SD
MDA-MB-231 cells [8] = test: Annexin V-FITC / PI assay, flow cytometry, MDA-MB-231; format: cell-based
In short: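 Cells were seeded at 0.2 × 10^6 per 35 mm dish and treated per group: control, vehicle (0.05% DMSO), test compound P1 75, P2 150, P3 300, Dox 0.2, or Dox + P3. They were then trypsinized, washed twice in PBS and resuspended in 1X binding buffer. Staining was annexin V-FITC for 10 min, then PI (50 µg/ml stock) for 20 min. Flow cytometry gave four-quadrant populations.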

MCF-7 cells [9] = test: MTT cell viability assay, MCF-7; format: cell-based; settings: 24, 48 and 72 h
Cofilin1 = Cofilin1 concentration in serum and tumor tissue of mice by SPR; format: in vivo, Swiss Albino mice; settings: 300 μm FGDWS, Mean ± SD
MDA-MB-231 cells [10] = test: MTT cell viability assay, MDA-MB-231; format: cell-based; settings: 24, 48 and 72 h
In short: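 MDA-MB-231 cells (passage 28–33; DMEM with 10% FBS and 1% penicillin/streptomycin) were seeded at 5 × 10^3 per well and left overnight. Four test compound doses were added for 24, 48 or 72 h at 37 °C in 5% CO2. MTT (5 mg/ml solution) was added for 4 h, medium removed, formazan dissolved in DMSO and read at 570 nm. Results were expressed as percent viability.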

MCF-7 cells [11] = test: Annexin V-FITC / PI assay, flow cytometry, MCF-7; format: cell-based; settings: 72 h
In short: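 Test compound given to MCF-7 cells (0.2 × 10^6 per 35 mm dish) in these treatment groups: control, 0.05% DMSO vehicle, three test compound levels, doxorubicin, and doxorubicin plus the top level. Cells were trypsinized, washed twice in PBS and resuspended in binding buffer. Annexin V-FITC was added for 10 min, then PI (from a 50 µg/ml stock) for 20 min. Flow cytometry quadrants gave early apoptotic, late apoptotic, necrotic and healthy fractions.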

[12] = MCF-7, 48 h, P3 300 μm / Dox 0.2 μm / Dox + P3 0.2 μm + 300 μm
[13] = MCF-7, 72 h, P3 300 μm / Dox 0.2 μm / Dox + P3 0.2 μm + 300 μm
[14] = MDA-MB-231, 48 h, P3 300 μm / Dox 0.2 μm / Dox + P3 0.2 μm + 300 μm
[15] = MDA-MB-231, 72 h, P3 300 μm / Dox 0.2 μm / Dox + P3 0.2 μm + 300 μm
[16] = tumor tissue lysate, p-value 0.001

Compound: COc1cccc2c1C(=O)c1c(O)c3c(c(O)c1C2=O)C[C@@](O)(C(=O)CO)C[C@@H]3O[C@H]1C[C@H](N)[C@H](O)[C@H](C)O1 [Dox, Doxorubicin, reference compound]
- VEGF expression (in words) (VEGF): downregulated after treatments with peptide and Dox
- rate of cell proliferation and migration (ranking) (MDA-MB-231 cells [1]): slowest in Dox + P3 followed by Dox, P3, P2 and P1
- rate of cell proliferation and migration (ranking) (MCF-7 cells [2]): slowest in Dox + P3 followed by Dox, P3, P2 and P1
- % change of protein expression (Rac1 [3]; [12]): 13.13%
- % change of protein expression (Rac1 [3]; [13]): 43.31%
- % change of protein expression (Rac1 [3]; [14]): 32.57%
- % change of protein expression (Rac1 [3]; [15]): 31.39%
- fold change in RLU with respect to control (caspase 3/7) [4, 12]: 1.64
- fold change in RLU with respect to control (caspase 3/7) [4, 13]: 0.79
- fold change in RLU with respect to control (caspase 3/7) [5, 14]: 0.84
- fold change in RLU with respect to control (caspase 3/7) [5, 15]: 1.02

Compound: CCN(CC)CCCC(C)Nc1nc(C)cc(Nc2ccc3nc(C)cc(N)c3c2)n1 (centres unmarked) [NSC23766]
- inhibition of Rac1-Tiam1 interaction (Rac1 and Tiam1 complex): inhibits the interactions between Rac1 and Tiam1 complex
- cell cycle arrest and apoptosis (breast-cancer cells): induce G1 cell cycle arrest and apoptosis

Compound: FGDWS [FGDWS]
- LIMK1 concentration (LIMK1; serum, day 45, p-value 0.0001): 6.86 ± 1.46 ng/µL
- LIMK1 concentration (LIMK1; tumor tissue lysate, p-value 0.005): 6.37 ± 1.04 ng/µL
- Rac1 concentration (Rac1 [6]): 0.72 ± 0.02 ng/µL
- Phospho-p38α concentration (Phospho-p38α (Y-182); serum, day 45): 2.66 ± 0.16 ng/µL
- Phospho-p38α concentration (Phospho-p38α (Y-182); tumor tissue lysate): 2.77 ± 0.11 ng/µL
- VEGF expression (in words) (VEGF): downregulated after treatments with peptide and Dox
- P38α concentration (P38α; serum, day 45, p-value 0.004): 3.13 ± 0.96 ng/µL
- P38α concentration (P38α; [16]): 0.97 ± 0.06 ng/µL
- Phospho-LIMK1 concentration (Phospho-LIMK1 (T-508); serum, day 45, p-value 0.008): 7.58 ± 2.25 ng/µL
- Phospho-LIMK1 concentration (Phospho-LIMK1 (T-508); [16]): 8.01 ± 1.22 ng/µL
- rate of cell proliferation and migration (ranking) (MDA-MB-231 cells [1]): slowest in Dox + P3 followed by Dox, P3, P2 and P1
- toxic effect on normal cells (HEK-293 cells): no toxic effect
- rate of cell proliferation and migration (ranking) (MCF-7 cells [2]): slowest in Dox + P3 followed by Dox, P3, P2 and P1
- pKd (Rac1 [7]): 6.09
- KA (association constant) (Rac1 [7]; SPR, Rac1 immobilized on CM5 (4000 RU), BIAevaluation 3.0): 1.24e+06 M⁻¹
- Phospho-Cofilin1 concentration (Phospho-Cofilin1 (S-3); serum, day 45, p-value 0.006): 8.35 ± 1.15 ng/µL
- Phospho-Cofilin1 concentration (Phospho-Cofilin1 (S-3); [16]): 7.14 ± 1.34 ng/µL
- population of apoptotic cells, dose dependence (MDA-MB-231 cells [8]; 72 h): increased with increasing FGDWS doses P1 to P3
- apoptotic cell population (MDA-MB-231 cells [8]; higher dose of peptide (P3 300 μm), or in combination with Dox): 38.3%
- % change of protein expression (Rac1 [3]; MCF-7, 48 h, P1 75 μm): 1.08%
- % change of protein expression (Rac1 [3]; [12]): 25.84%
- % change of protein expression (Rac1 [3]; MCF-7, 72 h, P1 75 μm): 12.74%
- % change of protein expression (Rac1 [3]; [13]): 31.23%
- Rac1 expression (in words) (Rac1 [3]; MCF-7): downregulated significantly with increase in concentration of peptide dose from P1 to P3
- % change of protein expression (Rac1 [3]; MDA-MB-231, 48 h, P1 75 μm): 21.41%
- % change of protein expression (Rac1 [3]; [14]): 36.01%
- % change of protein expression (Rac1 [3]; MDA-MB-231, 72 h, P1 75 μm): 15.03%
- % change of protein expression (Rac1 [3]; [15]): 48.31%
- Rac1 expression (in words) (Rac1 [3]; MDA-MB-231): downregulated significantly with increase in concentration of peptide dose from P1 to P3
- cell viability, dose and time dependence (MCF-7 cells [9]): decreased in dose dependent manner with time
- Cofilin1 concentration (Cofilin1; serum, day 45, p-value 0.028): 2.68 ± 0.28 ng/µL
- Cofilin1 concentration (Cofilin1; tumor tissue lysate, p-value 0.0048): 2.83 ± 0.53 ng/µL
- cell viability, dose and time dependence (MDA-MB-231 cells [10]): decreased in dose dependent manner with time
- fold change in RLU with respect to control (caspase 3/7) ([4]; MCF-7, 48 h, P1 75 μm): 0.24
- fold change in RLU with respect to control (caspase 3/7) ([4]; MCF-7, 48 h, P2 150 μm): 0.402
- fold change in RLU with respect to control (caspase 3/7) [4, 12]: 0.93
- fold change in RLU with respect to control (caspase 3/7) ([4]; MCF-7, 72 h, P1 75 μm): 0.33
- fold change in RLU with respect to control (caspase 3/7) ([4]; MCF-7, 72 h, P2 150 μm): 0.47
- fold change in RLU with respect to control (caspase 3/7) [4, 13]: 0.66
- fold change in RLU with respect to control (caspase 3/7) ([5]; MDA-MB-231, 48 h, P1 75 μm): 0.16
- fold change in RLU with respect to control (caspase 3/7) ([5]; MDA-MB-231, 48 h, P2 150 μm): 0.25
- fold change in RLU with respect to control (caspase 3/7) [5, 14]: 0.305
- fold change in RLU with respect to control (caspase 3/7) ([5]; MDA-MB-231, 72 h, P1 75 μm): 0.35
- fold change in RLU with respect to control (caspase 3/7) ([5]; MDA-MB-231, 72 h, P2 150 μm): 0.57
- fold change in RLU with respect to control (caspase 3/7) [5, 15]: 0.65
- population of apoptotic cells, dose dependence (MCF-7 cells [11]): increased with increasing FGDWS doses P1 to P3
